The source made the active and inactive calls. The calls are words filed in the database; no cut-off is given here.
Key:
[1] = molecular target: Outer membrane protein MIP (Legionella pneumophila, UniProt Q70YI1); assay: (§1) Displacement of 5-(3-(4-(((5S,6S)-10-(3,5-dichlorophenylsulfonyl)-2-oxo-5-vinyl-3,10-diazabicyclo[4.3.1]decan-3-yl)methyl)-1H-1,2,3-triazol-1-yl)propylcarbamoyl)-2-(6-(dimethylamino)-3-(dimethyliminio)-3,10-dihydroanthracen-9-yl)benzoate from Legionella pneumophila Mip after 30 mins by fluorescence polarization assay
Outer membrane protein MIP, sequence (Q70YI1 21-233 limits assumed): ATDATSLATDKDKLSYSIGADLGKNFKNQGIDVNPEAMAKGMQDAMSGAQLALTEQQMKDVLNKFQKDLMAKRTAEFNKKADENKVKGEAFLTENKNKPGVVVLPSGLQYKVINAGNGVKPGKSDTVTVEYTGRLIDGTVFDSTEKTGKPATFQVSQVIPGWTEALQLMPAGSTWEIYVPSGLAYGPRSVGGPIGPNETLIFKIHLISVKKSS
In short: (§2)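 Competitive fluorescence polarization against a TAMRA-labelled tracer in 20 mM NaCl, 20 mM HEPES pH 8.0, 0.002% Tween20. Ligand serially diluted 1:1 in DMSO, then diluted 50-fold into tracer-containing buffer and added to protein. Equilibrated 30 min at room temperature before polarization read. Competition curves fitted.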

[2] = as §1, with “Chlamydia trachomatis” for “Legionella pneumophila”; in short: as §2
[3] = molecular target: T1, Peptidyl-prolyl cis-trans isomerase Mip (Chlamydia pneumoniae, UniProt Q9Z7P3); assay: as §1, with “Chlamydia pneumoniae” for “Legionella pneumophila”; in short: as §2
T1 sequence (Q9Z7P3 whole entry): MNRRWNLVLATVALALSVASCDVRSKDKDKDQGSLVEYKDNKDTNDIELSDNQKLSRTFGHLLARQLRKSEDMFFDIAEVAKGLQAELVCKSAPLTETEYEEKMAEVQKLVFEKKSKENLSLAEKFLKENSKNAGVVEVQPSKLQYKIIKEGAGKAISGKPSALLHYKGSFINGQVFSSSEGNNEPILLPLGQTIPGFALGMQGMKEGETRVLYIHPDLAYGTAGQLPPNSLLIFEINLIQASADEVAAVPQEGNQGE

Chlamydia pneumoniae [4] = assay: Antibacterial activity against Chlamydia pneumoniae CWL029 infected in human Hep2 or HeLa cells assessed as decrease in inclusion size at 10 uM after 48 hrs by immunofluorescent staining-based assay; type: functional, cell-based
In short: (§3)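 HEp-2 or HeLa cells, 3.5 × 10^4 per well in RPMI1640 with 5% FBS, nonessential amino acids and 2 mM glutamine, grown overnight at 37 °C in 5% CO2. Inhibitor added at infection (C. pneumoniae CWL029 0.2 IFU/cell; C. trachomatis serovar D 0.5 IFU/cell). Plates centrifuged at 700g for 1 h at 35 °C, then incubated 48 h. Inclusions stained with anti-chlamydial-LPS immunofluorescence and host cells counterstained with Evans Blue. Recoverable bacteria normalized to untreated controls.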

[5] = as §1, with “Candida albicans FKBP12” for “Legionella pneumophila Mip”; in short: as §2
[6] = as §1, with “[…] FKBP35” for “Legionella pneumophila Mip”; set-up: species or system Plasmodium falciparum; in short: as §2
Chlamydia trachomatis = assay: Antibacterial activity against Chlamydia trachomatis Serovar D infected in human Hep2 or HeLa cells assessed as decrease in generation of infectious elementary bodies at 10 uM after 48 hrs by immunofluorescent staining-based assay; type: functional, cell-based; in short: as §3
Chlamydia pneumoniae [7] = assay: Antibacterial activity against Chlamydia pneumoniae CWL029 infected in human Hep2 or HeLa cells assessed as decrease in generation of infectious elementary bodies at 10 uM after 48 hrs by immunofluorescent staining-based assay; type: functional, cell-based; in short: as §3
Plasmodium falciparum [8] = assay: Antiparasitic activity against Plasmodium falciparum 3D7 infected in human RBC assessed as decrease in parasitemia after 60 hrs by Hoechst 33342 staining-based flow cytometric method; type: functional; details: for IC50: 3D7, 60 h
In short: (§4)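 Sorbitol-synchronized early-stage parasites, adjusted to 1% parasitemia at 2% hematocrit. Serial dilutions of compound in DMSO (≤0.05% per well) applied in triplicate for 60 h. Cells stained with 16.2 μM Hoechst 33342 in PBS for 20 min at room temperature. Parasitemia read by flow cytometry; IC50 estimated from dose–response curves.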

Legionella pneumophila = assay: Antibacterial activity against Legionella pneumophila Corby infected in differentiated human THP1 cells assessed as bacterial growth inhibition after 24 hrs; type: functional
In short: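 THP-1 monocytes at 5 × 10^5 cells/mL were differentiated with 100 nM PMA for 2 days. L. pneumophila Corby grown 3 days on BCYE agar was added at MOI 1. After 2 h, extracellular bacteria were washed off with PBS and compound was added in medium (control 1% DMSO). At 2 and 24 h, cells were lysed with 0.1% Triton X-100 and dilutions plated on BCYE. Colonies counted after 3–4 days at 37 °C. Three independent experiments in duplicate.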

[9] = molecular target: Peptidyl-prolyl cis-trans isomerase FKBP1A (Homo sapiens, UniProt P62942); assay: as §1, with “human FKBP12” for “Legionella pneumophila Mip”; in short: as §2
Peptidyl-prolyl cis-trans isomerase FKBP1A, sequence (P62942 whole entry): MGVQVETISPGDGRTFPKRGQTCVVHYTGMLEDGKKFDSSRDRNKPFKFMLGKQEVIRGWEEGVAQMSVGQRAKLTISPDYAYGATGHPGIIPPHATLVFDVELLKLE

Plasmodium falciparum [10] = assay: Antiparasitic activity against multidrug-resistant Plasmodium falciparum Dd2 infected in human RBC assessed as decrease in parasitemia after 60 hrs by Hoechst 33342 staining-based flow cytometric method; type: functional; details: Dd2, 60 h; in short: as §4
[11] = molecular target: Peptidyl-prolyl cis-trans isomerase FKBP1B (Homo sapiens, UniProt P68106); assay: as §1, with “human FKBP12.6” for “Legionella pneumophila Mip”
Peptidyl-prolyl cis-trans isomerase FKBP1B, sequence (P68106 whole entry): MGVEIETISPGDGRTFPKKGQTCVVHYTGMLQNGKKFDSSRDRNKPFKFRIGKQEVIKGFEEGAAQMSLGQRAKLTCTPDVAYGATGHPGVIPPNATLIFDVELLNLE
In short: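 Competitive fluorescence polarization with the fluorescent tracer in 20 mM NaCl, 20 mM HEPES pH 8.0, 0.002% Tween20. Ligand is serially diluted 1:1 in DMSO, then 1:50 into tracer-containing buffer. This mix is added to protein at 1.11× final concentration (protein:mix 45:5). After 30 min at room temperature to reach equilibrium, polarization is read and competition curves are fitted.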

[12] = molecular target: T2, Peptidyl-prolyl cis-trans isomerase FKBP2 (Homo sapiens, UniProt P26885); assay: as §1, with “human FKBP13” for “Legionella pneumophila Mip”; in short: as §2
T2 sequence (P26885 whole entry): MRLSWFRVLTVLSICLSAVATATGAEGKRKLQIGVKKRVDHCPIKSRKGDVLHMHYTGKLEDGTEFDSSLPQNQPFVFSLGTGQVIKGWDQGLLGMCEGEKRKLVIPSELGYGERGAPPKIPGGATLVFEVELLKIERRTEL

[13] = molecular target: T3, Peptidyl-prolyl cis-trans isomerase FKBP5 (Homo sapiens, UniProt Q13451); assay: as §1, with “human FKBP51” for “Legionella pneumophila Mip”; in short: as §2
T3 sequence (Q13451 whole entry): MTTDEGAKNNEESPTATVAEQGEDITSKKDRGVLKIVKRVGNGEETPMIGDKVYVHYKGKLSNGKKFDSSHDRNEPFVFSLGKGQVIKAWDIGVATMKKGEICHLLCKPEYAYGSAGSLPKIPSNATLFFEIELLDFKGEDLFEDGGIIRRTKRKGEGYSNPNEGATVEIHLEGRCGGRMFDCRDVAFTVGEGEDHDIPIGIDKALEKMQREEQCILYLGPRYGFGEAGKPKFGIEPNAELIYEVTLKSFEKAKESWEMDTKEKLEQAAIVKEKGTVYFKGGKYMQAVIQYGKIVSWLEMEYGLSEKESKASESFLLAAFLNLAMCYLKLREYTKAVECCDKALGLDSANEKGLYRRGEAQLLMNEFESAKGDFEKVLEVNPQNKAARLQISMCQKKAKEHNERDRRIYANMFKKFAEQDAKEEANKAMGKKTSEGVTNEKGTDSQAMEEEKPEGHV

[14] = molecular target: T4, Peptidyl-prolyl cis-trans isomerase FKBP4 (Homo sapiens, UniProt Q02790); assay: as §1, with “human FKBP52” for “Legionella pneumophila Mip”; in short: as §2
T4 sequence (Q02790 whole entry): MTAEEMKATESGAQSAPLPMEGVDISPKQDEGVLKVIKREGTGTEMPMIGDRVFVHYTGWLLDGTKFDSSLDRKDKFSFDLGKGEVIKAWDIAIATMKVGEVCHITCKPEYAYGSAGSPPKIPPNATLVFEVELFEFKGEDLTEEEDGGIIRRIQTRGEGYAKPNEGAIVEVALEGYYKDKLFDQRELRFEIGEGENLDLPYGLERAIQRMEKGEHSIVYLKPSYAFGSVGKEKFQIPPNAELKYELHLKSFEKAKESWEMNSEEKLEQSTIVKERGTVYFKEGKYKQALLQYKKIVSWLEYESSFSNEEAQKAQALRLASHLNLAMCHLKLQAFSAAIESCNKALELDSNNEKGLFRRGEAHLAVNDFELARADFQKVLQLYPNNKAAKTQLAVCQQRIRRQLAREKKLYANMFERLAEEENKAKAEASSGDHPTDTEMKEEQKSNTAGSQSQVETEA

[15] = molecular target: T5, Peptidyl-prolyl cis-trans isomerase FKBP3 (Homo sapiens, UniProt Q00688); assay: as §1, with “human FKBP25” for “Legionella pneumophila Mip”; in short: as §2
T5 sequence (Q00688 whole entry): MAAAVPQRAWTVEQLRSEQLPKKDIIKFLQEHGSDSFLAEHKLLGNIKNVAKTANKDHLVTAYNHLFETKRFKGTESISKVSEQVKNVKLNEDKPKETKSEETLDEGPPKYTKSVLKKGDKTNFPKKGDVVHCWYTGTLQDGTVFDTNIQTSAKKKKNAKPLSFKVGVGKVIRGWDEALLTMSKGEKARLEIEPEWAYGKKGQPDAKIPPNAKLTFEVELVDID

## C=C[C@H]1CN(Cc2ccco2)C(=O)[C@@H]2CCC[C@H]1N2S(=O)(=O)c1cc(Cl)cc(Cl)c1
[1]
  Ki: 6.59 µM
[2]
  Ki: 1820 nM
[3]
  Ki: 315 nM
Chlamydia pneumoniae [4]
  Activity: Active
[5]
  Ki: 1490 nM
[6]
  Ki: 5220 nM
Chlamydia trachomatis
  Activity: Active
Chlamydia pneumoniae [7]
  Activity: Active

## CC[C@H]1CN(CCOC)C(=O)[C@@H]2CCC[C@H]1N2S(=O)(=O)c1cc(Cl)cc(Cl)c1
Plasmodium falciparum [8]
  IC50: 8.3 µM
Legionella pneumophila
  growth inhibition (GI): Dose-dependent effect

## C=C[C@H]1CN(CCCCOC)C(=O)[C@@H]2CCC[C@H]1N2S(=O)(=O)c1cc(Cl)cc(Cl)c1
[9]
  Ki: 249 nM

## C=C[C@H]1CN(CCNC)C(=O)[C@@H]2CCC[C@H]1N2S(=O)(=O)c1cc(Cl)cc(Cl)c1
[9]
  Ki: 7 to 25 nM

## C=C[C@H]1CN(Cc2ncccc2F)C(=O)[C@@H]2CCC[C@H]1N2S(=O)(=O)c1cc(Cl)cc(Cl)c1
[9]
  Ki: 11.8 nM

## CC[C@H]1CN(Cc2ccccn2)C(=O)[C@@H]2CCC[C@H]1N2S(=O)(=O)c1cc(Cl)cc(Cl)c1
Plasmodium falciparum [8]
  Activity: Dose-dependent effect
  IC50: 2.3 µM
Plasmodium falciparum [10]
  IC50: 3.1 µM
[1]
  Ki: 0.598 µM
Legionella pneumophila
  growth inhibition (GI): Dose-dependent effect
[2]
  Ki: 1810 nM
[3]
  Ki: 399 nM
[5]
  Ki: 40.1 nM
[6]
  Ki: 98.1 nM

## COC[C@H]1CN(Cc2ccccn2)C(=O)[C@@H]2CCC[C@H]1N2S(=O)(=O)c1cc(Cl)cc(Cl)c1
[11]
  Ki: 1.23 nM
[9]
  Ki: 0.45 nM
[12]
  Ki: 60.5 nM
[13]
  Ki: 24.5 nM
[14]
  Ki: 18.9 nM
[15]
  Ki: 1130 nM

## C=C[C@H]1CN(CC(=O)O)C(=O)[C@@H]2CCC[C@H]1N2S(=O)(=O)c1cc(Cl)cc(Cl)c1
[9]
  Ki: 7 to 25 nM

## C=C[C@@H]1CN(CCN(C)C)C(=O)[C@@H]2CCC[C@H]1N2S(=O)(=O)c1cc(Cl)cc(Cl)c1
[9]
  Ki: 7 to 25 nM

## C=C[C@H]1CN(CC#N)C(=O)[C@@H]2CCC[C@H]1N2S(=O)(=O)c1cc(Cl)cc(Cl)c1
[9]
  Ki: 49 to 80 nM

## C=C[C@H]1CN(C)C(=O)[C@@H]2CCC[C@H]1N2S(=O)(=O)c1cc(Cl)cc(Cl)c1
[9]
  Ki: 49 to 80 nM

## C=C[C@@H]1CN(CCF)C(=O)[C@@H]2CCC[C@H]1N2S(=O)(=O)c1cc(Cl)cc(Cl)c1
[9]
  Ki: 49 to 80 nM

## C=C[C@H]1CN(CCOCC)C(=O)[C@@H]2CCC[C@H]1N2S(=O)(=O)c1cc(Cl)cc(Cl)c1
[9]
  Ki: 21.1 nM

## C=C[C@H]1CN(CC(N)=O)C(=O)[C@@H]2CCC[C@H]1N2S(=O)(=O)c1cc(Cl)cc(Cl)c1
[9]
  Ki: 7 to 25 nM

## C#CCN1C[C@H](C=C)[C@H]2CCC[C@@H](C1=O)N2S(=O)(=O)c1cc(Cl)cc(Cl)c1
[9]
  Ki: 49 to 80 nM

## C=C[C@H]1CN(Cc2ccccn2)C(=O)[C@@H]2CCC[C@H]1N2S(=O)(=O)c1ccc(-c2ncccn2)cc1
[5]
  Ki: 52 nM

## C=C[C@H]1CN(CCOC)C(=O)[C@@H]2CCC[C@H]1N2S(=O)(=O)c1cc(Cl)cc(Cl)c1
[9]
  Ki: 18.8 nM

## C=C[C@H]1CN(CC(=O)OCC)C(=O)[C@@H]2CCC[C@H]1N2S(=O)(=O)c1cc(Cl)cc(Cl)c1
[9]
  Ki: 7 to 25 nM

## C=C[C@H]1CN(CCCOC)C(=O)[C@@H]2CCC[C@H]1N2S(=O)(=O)c1cc(Cl)cc(Cl)c1
[9]
  Ki: 143 nM

## C=C[C@H]1CNC(=O)[C@@H]2CCC[C@H]1N2S(=O)(=O)c1cc(Cl)cc(Cl)c1
[9]
  Ki: 49 to 80 nM
